Test results published in article PMC7442708 (SLAS discovery : advancing life sciences R & D, 2020).

Assays:
[1] = system: Notch target genes HEY1 and HES1; assay: RT-qPCR of endogenous gene expression in NICD-transfected HEK293T cells; format: cell-based; details: 2.5 μM, 24 hours; normalized to beta actin
How it was run: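 Total RNA extracted with TRIzol; cDNA reverse-transcribed from 1 μg RNA. Transcripts quantified by SYBR-based real-time PCR, normalized to beta-actin, and analyzed by the ΔΔCt method.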

[2] = system: MOLT4 cells; assay: cell proliferation, cellular ATP; format: cell-based; details: 36 hours
How it was run: (§1)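 T-ALL cell lines exposed to test compound for 36 h; MOLT-4 grown in RPMI 1640 with 15% FBS. Cellular ATP measured by CellTiter-Glo luminescence as an index of metabolically active cells. Proliferation expressed relative to DMSO control; mean ± SEM, N = 3.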

[3] = system: JURKAT cells; assay: cell proliferation, cellular ATP; format: cell-based; details: 36 hours; compared to CCRF-CEM, DND-41 and CUTLL1
How it was run: as §1

[4] = system: Notch-dependent transcription; assay: dual luciferase reporter assay; format: cell-based; details: TK-Renilla luciferase control reporter (Table S1)
[5] = biological target: RBPJ occupancy (RBPJ-DNA interactions in cells) (Mus musculus, UniProt P31266); assay: anti-RBPJ ChIP-qPCR in F9 cells; format: cell-based, murine; details: 2.5 μM, 24 hours
Chain of RBPJ occupancy (RBPJ-DNA interactions in cells) (Mus musculus, UniProt P31266) (P31266 whole entry): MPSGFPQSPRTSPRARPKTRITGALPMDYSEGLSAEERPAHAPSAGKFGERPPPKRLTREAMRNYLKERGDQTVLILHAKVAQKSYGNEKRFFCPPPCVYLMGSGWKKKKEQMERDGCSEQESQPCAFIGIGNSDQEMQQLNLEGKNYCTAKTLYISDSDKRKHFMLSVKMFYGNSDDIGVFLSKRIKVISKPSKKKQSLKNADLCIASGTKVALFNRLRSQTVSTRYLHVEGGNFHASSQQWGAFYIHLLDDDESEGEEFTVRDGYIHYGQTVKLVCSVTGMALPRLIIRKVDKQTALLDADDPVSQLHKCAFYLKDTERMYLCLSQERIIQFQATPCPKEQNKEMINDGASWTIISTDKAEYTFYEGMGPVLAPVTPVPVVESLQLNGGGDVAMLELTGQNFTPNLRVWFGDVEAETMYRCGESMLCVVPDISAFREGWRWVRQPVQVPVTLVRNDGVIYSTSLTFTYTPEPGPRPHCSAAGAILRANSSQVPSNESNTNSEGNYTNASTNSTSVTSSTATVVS
How it was run: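 Murine F9 cells, grown in DMEM with 10% FBS, exposed to 2.5 µM test compound for 24 h. About 4 million cells fixed; chromatin sonicated on ice for 12 cycles (30 s on/90 s off, 40% amplitude). ChIP with polyclonal anti-RBPJ (1:100) and protein A-agarose in 500 μL. Enriched DNA quantified by SYBR green real-time PCR; Actin B serves as negative region. Mean ± SEM, N = 3.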

[6] = system: CUTLL1 cells; assay: cell proliferation, cellular ATP; format: cell-based; details: 36 hours
[7] = system: CCRF-CEM cells; assay: cell proliferation, cellular ATP; format: cell-based; details: 36 hours
How it was run: (§2)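 Cells kept in RPMI 1640 with 15% FBS (CCRF-CEM, DND-41) and exposed to test compound for 36 h. Cellular ATP was measured by CellTiter-Glo luminescence as an index of metabolically active cells. Proliferation is expressed relative to DMSO control; mean ± SEM, N = 3.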

[8] = system: TALL-1 cells; assay: cell proliferation, cellular ATP; format: cell-based; details: 96 hours; compared to JURKAT
How it was run: (§3)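 HPB-ALL and TALL-1 cells (DSMZ), grown in RPMI 1640 with 15% FBS. Exposed to varying amounts of test compound for 96 h, a longer exposure chosen because these lines divide more slowly. Metabolically active cells measured as cellular ATP by CellTiter-Glo luminescence. Proliferation expressed relative to DMSO control; mean ± SEM, N = 3.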

[9] = system: HPB-ALL cells; assay: cell proliferation, cellular ATP; format: cell-based; details: 96 hours; compared to JURKAT
How it was run: as §3

[10] = system: DND-41 cells; assay: cell proliferation, cellular ATP; format: cell-based; details: 36 hours
How it was run: as §2

[11] = biological target: RBPJ occupancy (RBPJ-DNA interactions in cells) (Homo sapiens, UniProt Q06330); assay: anti-RBPJ ChIP-qPCR in NICD-transfected HEK293T cells; format: cell-based; details: 2.5 μM, 24 hours
Chain of RBPJ occupancy (RBPJ-DNA interactions in cells) (Homo sapiens, UniProt Q06330) (Q06330 whole entry): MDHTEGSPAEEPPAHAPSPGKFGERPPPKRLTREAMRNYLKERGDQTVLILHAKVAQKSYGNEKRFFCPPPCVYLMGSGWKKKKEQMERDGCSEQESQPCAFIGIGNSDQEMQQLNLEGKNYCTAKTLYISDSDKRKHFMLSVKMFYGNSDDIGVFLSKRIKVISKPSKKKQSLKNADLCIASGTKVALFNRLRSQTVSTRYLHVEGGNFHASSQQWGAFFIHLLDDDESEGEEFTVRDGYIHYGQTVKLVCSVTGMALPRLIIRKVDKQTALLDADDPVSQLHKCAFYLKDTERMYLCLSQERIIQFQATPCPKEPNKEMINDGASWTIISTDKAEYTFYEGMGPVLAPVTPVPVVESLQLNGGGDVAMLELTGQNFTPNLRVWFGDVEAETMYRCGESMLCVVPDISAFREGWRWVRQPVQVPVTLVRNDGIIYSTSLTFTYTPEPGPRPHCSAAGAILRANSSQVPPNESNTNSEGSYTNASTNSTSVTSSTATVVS
How it was run: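 HEK293T cells (DMEM, 10% FBS) co-transfected with Flag-NICD and 4xRBPJ-firefly luciferase. About 4 million cells were fixed and sonicated on ice (12 cycles, 30 s on/90 s off, 40% amplitude). ChIP used polyclonal anti-RBPJ (FC31, 1:100) with protein A-agarose. SYBR green qPCR; mean ± SEM, N = 3.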

[12] = system: KOPT-K1 cells; details: compared to JURKAT; cited from earlier work
[13] = system: HES1 and HEY1; details: cited from earlier work
[14] = system: patient-derived xenograft models; details: cited from earlier work
[15] = site occupied in part through CTCF

CC(=O)OC[C@H]1O[C@@H]([S-])[C@H](OC(C)=O)[C@@H](OC(C)=O)[C@@H]1OC(C)=O.CCP(CC)CC.[Au+] [auranofin, Auranofin]
expression of HES1 [1]: significantly decreased | expression of HEY1 [1]: significantly decreased | expression of Notch-independent TCERG1 [1]: remained unchanged | sensitivity of proliferation (cellular ATP) [2]: more sensitive to auranofin than JURKAT | sensitivity of proliferation (cellular ATP) [3]: most resistant | transcription from the TK promoter [4]: decreases transcription from the TK promoter | RBPJ occupancy at the HES1 promoter ([5]; direct RBPJ binding site): decreased RBPJ occupancy | RBPJ occupancy at the ZFP334 promoter ([5]; direct RBPJ binding site): decreased RBPJ occupancy | RBPJ occupancy at NANOG [5, 15]: not effectively disrupted | RBPJ occupancy at NAPRT1 [5, 15]: not effectively disrupted | sensitivity of proliferation (cellular ATP) [6]: significantly more sensitive to auranofin than JURKAT | sensitivity of proliferation (cellular ATP) [7]: significantly more sensitive to auranofin than MOLT-4 | proliferation (cellular ATP) [8]: decreased the proliferation | proliferation (cellular ATP) [9]: decreased the proliferation | sensitivity of proliferation (cellular ATP) [10]: significantly more sensitive to auranofin than JURKAT | RBPJ occupancy at the endogenous HES1 promoter [11]: decreased RBPJ occupancy at these sites significantly | RBPJ occupancy at the endogenous HEY1 promoter [11]: decreased RBPJ occupancy at these sites significantly

Cn1nccc1-c1ccc(C(N)=O)c(Oc2ccccc2F)c1 [RIN1]
sensitivity of Notch-addicted KOPT-K1 cells [12]: as sensitive to RIN1 than Notch-independent JURKAT cells | expression of the classic Notch targets HES1 and HEY1 [13]: increases the expression

CCOC(=O)COc1ccc(/C=C2\SC(=S)NC2=O)cc1OC [IMR-1]
tumor growth [14]: impairs tumor growth

C[C@H](NC(=O)Cc1cc(F)cc(F)c1)C(=O)N[C@H](C(=O)OC(C)(C)C)c1ccccc1 [DAPT]
expression of the classic Notch targets HES1 and HEY1 [13]: decreases the expression
